Test results from the EternaBench riboswitch data.

Test system: MS2 coat protein
Experiment: apparent Kd, MS2 coat protein; higher = weaker binding; RNA-MaP array; FMN 200 µM where present
Procedure, shortened: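 Designs were transcribed by stalled E. coli RNA polymerase on Illumina sequencing-chip clusters. They were titrated with SNAP-549-labelled MS2 coat protein from 0.7 or 1.5 nM, doubling to 3 µM, without and then with constant ligand. Buffer: 100 mM Tris-HCl pH 7.5, 80 mM KCl, 4 mM MgCl2, BSA, DTT, yeast tRNA, Tween-20. Green signal was normalised to red-channel RNA signal and control-cluster median Fmax. Apparent Kd is the median of filtered per-cluster binding-curve fits.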

[1] = designed as: OFF switch for flavin mononucleotide, no ligand
[2] = ligand present: flavin mononucleotide, designed as: OFF switch for flavin mononucleotide
[3] = designed as: ON switch for flavin mononucleotide, no ligand
[4] = ligand present: flavin mononucleotide, designed as: ON switch for flavin mononucleotide

Sequence	apparent Kd [1]	apparent Kd [2]	apparent Kd [3]	apparent Kd [4]
AAGCCCUGAGGAUAUCUCAUCUCGCACAUGAGGAUCACCCAUGUUCUUCUCUGGGUUUCGAGAGAAGGCAGGCCUC	954 nM	641 nM		
UCCUUGUCCUGAGGAUAUCCGUGGUUCCCGAAAGGAGAAGGCAGGACAUGAGGAUCACCCAUGUACCCAGAAAACGUGCAGAGU	163 nM	273 nM		
GUGAAGAUAGCAGGAUAUUUAUUUCCUACAUGAGGAUCACCCAUGUAGGUGAUCAGCCGAGUAAAGGAGAAGGGCUAUCUUUAC			30.9 nM	21.3 nM
ACAUUGCGAGGAUAUACAUGAGGAUCACCCAUGUGGUAGCAGAUACGGUAGGGCUAGUGUAGAAGGUGUCAUGG	112 nM	96.3 nM		
AUUAUUUAUAGUUAUUUUUAUUUUACAGAAGGUGAAUUAUUUACAUGAGGAUCACCCAUGUUCUUCAAGGAUAUGUUGUUAUAC			49.4 nM	22.1 nM
GGUCCAACAUGAGGAUAUAGCACCUUAUUGGUGCUAGAAGGCGUGUCGGUAGACAUGAGGAUCACCCAUGUAAUACAUUGGACC			218 nM	28.5 nM
GCGGUACAUGAGGAUCACCCAUGUCAGGAUAUCCGCUGUUUGUUAAUAAGCAGGCGGUGGAGAAGGGACUUCGC	32 nM	33.1 nM		
AUAUAGUCAGGAUAUCGAAGUGAGUGUUGGUUUGUAAGGUACGAGAAGGGACAUGAGGAUCACCCAUGUAGGAA	40.3 nM	38.8 nM		
UCCACGUGUGCAGGAUAUCCCACGAGCGCAACAUGAGGAUCACCCAUGUACCUGAGUCUCGGAACGGAGAAGGGUACAUGUUAA			340 nM	45.2 nM
GGAUAGGACAGAGGAUAUACGUGCUAGAGAUACUAGCAAAAUUGCCUCACAUGAGGAUCACCCAUGUAGAAGGCUGUCCUAUCG	7.72 nM	134 nM		
AUAAAACAUGAGGAUCACCCAUGUCAGGAUAUACGAUAUUAAAUUUAAUAUAUUUAUAGUAGAAGGGACAAAUA	50.4 nM	55 nM		
AGCCGUGUACAGAAGGGCGACAUGAGGAUCACCCAUGUCUCCUUGUUGGUCGUAGGAUAUGUACCGUGGCUCUCUACUGUGGGA	5.96 nM	7.28 nM		
GGAUCGAAAGUGAGGAUAUGCUGGUCCUUGGAUCAGCAGAAGGCACAUGAGGAUCACCCAUGUGUUCCCGGUCC	19.7 nM	99.8 nM		
CUCAUGUGAGGAUAUCAGUAGUAAAAAAAUAAAAUUACUACUGAGAAGGCACAUGAGGAUCACCCAUGUGUCUU	16.3 nM	31.7 nM		
AACCGACAUGAGGAUCACCCAUGUCAGGAUAUGGACUGACAUCGAAAGGAUGGAGGAACCAGAAGGGACUGGGC	37.1 nM	81.6 nM		
CCAUGGCUGUGAGGAUAUGUCUGACAAAGUCAGACAGAAGGCACAUGAGGAUCACCCAUGUGAAAACACCAACAAAAGCCAUGG	5.93 nM	6.9 nM		
UGUCCAUAGCAGAAGGACAUGAGGAUCACCCAUGUAAUAAAACAUCCAAAUGUAGGAUAUGCUAUGGACUAAGAGCGAAAGCUC	28.9 nM	606 nM		
AACUGACAUGAGGAUCACCCAUGUCAGGAUAUGACUUGACGAAAUAAAACACGUCAUGUCAGAAGGGACAUGAA	17.4 nM	15.2 nM		
ACACGUGUGUCAGGAUAUCACACUAAUUGGACUAACUAUAUGAAAGCACAUGAGGAUCACCCAUGUGAGAAGGGACGCCACCUG	12 nM	9.97 nM		
UCACGGCUCGGAGGAUAUGACACAUGAGGAUCACCCAUGUGUGUAAGCCAAUAAACCUACAAAUGUCAGAAGGCCGCGCCUCAU	15.3 nM	14.7 nM		
GAAUUACAUGAGGAUCACCCAUGUGAGGAUAUCGAUGUAACUAGCAGCGUGCGGGACUCGAGAAGGCACUUGGA	39.1 nM	67.5 nM		
AAAACGCAAGGAUAUACAUGAGGAUCACCCAUGUAGACAAUAUAAAGGGUCUCACCAUGUAGAAGGUGCUACCC	21.3 nM	16.5 nM		
GGGUUUGGUGUGAGGAUAUCGGGCCCGAAAGGGUUUGAGAAGGCACAUGAGGAUCACCCAUGUAAGCCGGGCCC	22.8 nM	17.2 nM		
